Source: PubChem
A selection: hits, their analogues and other compounds. The true share with any hit is near 2.6%.
Hep lipid drop: modulators of hepatic lipid droplet formation. 240,000 compounds, 0.4% hits. AID 1656. AML12 mouse hepatocytes, oleate lipid droplets, BODIPY imaging. inhibition, % at 6.5 µM;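 active means lipid droplet intensity inhibited by at least 50%, with more than 500 cells counted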
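Technique: fluorescence imaging, 20x objective, two fields per well / Assay system: AML12 hepatocytes (mouse) / Measure: % inhibition of lipid droplet signal / Doses: 6.5 µM single-point dosing / Incubation: overnight exposure / Reagent: 100 µM oleic acid challenge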
MEKK3 PB1 HTS: MEKK3-MEK5 PB1 interaction, increase or decrease | 290,000 compounds, 1.4% hits | AID 1529 | bead-based flow cytometry, Alexa488-MEK5 binding to MEKK3; actives lie on both sides; 0 = blocked by unlabeled MEK5, 100 = vehicle | binding response (% of control), % at 10 µM;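 active means binding response more than 3 SD above or below the average of its plate-row segment, actives on both sides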;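 further: Alexa488 bead fluorescence after subtracting the streptavidin-only scavenger bead signal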
Target sequence (Q99759 whole entry, looked up): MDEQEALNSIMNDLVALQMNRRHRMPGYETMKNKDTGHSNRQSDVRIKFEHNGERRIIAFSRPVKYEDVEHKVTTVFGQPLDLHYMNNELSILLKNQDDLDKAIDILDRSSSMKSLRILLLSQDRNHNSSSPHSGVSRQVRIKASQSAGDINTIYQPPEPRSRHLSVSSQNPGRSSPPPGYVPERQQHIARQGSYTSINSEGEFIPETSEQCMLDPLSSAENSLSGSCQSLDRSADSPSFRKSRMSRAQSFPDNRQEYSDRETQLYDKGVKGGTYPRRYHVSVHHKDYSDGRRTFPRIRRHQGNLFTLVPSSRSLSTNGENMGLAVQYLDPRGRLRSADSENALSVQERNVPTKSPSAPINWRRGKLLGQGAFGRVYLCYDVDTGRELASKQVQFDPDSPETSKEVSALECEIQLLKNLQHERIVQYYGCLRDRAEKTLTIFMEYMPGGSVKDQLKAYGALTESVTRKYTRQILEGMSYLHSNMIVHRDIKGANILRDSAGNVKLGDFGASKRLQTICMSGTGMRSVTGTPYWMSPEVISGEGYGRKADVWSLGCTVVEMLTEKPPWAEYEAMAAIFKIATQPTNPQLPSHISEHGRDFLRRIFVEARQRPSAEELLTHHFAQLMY
MEKK2 WT-MEK5: raises or lowers MEK5 binding to wildtype human MEKK2 PB1 domain | Q9Y2U5 | bead flow cytometry, Alexa488-MEK5 binding to MEKK2 WT; actives lie on both sides | binding response (% of control), % at 10 µM | 290,000 compounds, 1.1% hits | AID 1531; in the data active means binding response below about 67% or above about 130%
MEKK2 mut-MEK5: signal of MEK5 binding to mutant human MEKK2 PB1 domain. 290,000 compounds, 0.35% hits. bead flow cytometry, Alexa488-MEK5 binding to MEKK2 mutant. AID 1530. percent response, % at 10 µM; in the data active means percent response above about 24%, passing the limit was not always enough
MEKK2wt confirm: raises or lowers MEK5 binding to wildtype human MEKK2, retest; 5,900 compounds, 2.4% hits; binding response (% of control), % at 10 µM; shares compounds with MEKK3 PB1 HTS; AID 1892; bead flow cytometry, Alexa488-MEK5 binding to MEKK2 WT; actives lie on both sides; in the data active means binding response below about 16% or above about 210%; inactive means in between
MEKK2mut confirm: signal of MEK5 binding to mutant human MEKK2, retest. shares compounds with MEKK3 PB1 HTS. bead flow cytometry, Alexa488-MEK5 binding to MEKK2 mutant. percent response, % at 10 µM. 5,900 compounds, 2% hits. AID 1893; in the data active means percent response mostly above about 71%, no sharp cut-off; inactive means mostly below about 38%;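 further: higher means compound restores mutant binding toward wildtype level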
MEKK3 confirm: confirmation of inhibitors of MEK5 binding to human MEKK3. shares compounds with MEKK3 PB1 HTS. bead flow cytometry, Alexa488-MEK5 binding to MEKK3; active compounds read low. binding response (% of control), % at 10 µM. 5,900 compounds, 1.8% hits;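 active means binding response below 72% of control, or above a set upper limit, though filed actives all read lower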;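 further: 100% = DMSO only wells and 0% = binding blocked by excess unlabeled MEK5; lower values mean stronger disruption of MEK5 binding to MEKK3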
* hit, by the source's call; nt = not tested or not shown; [ ] = another dose, or the depositor's remark.

SMILES	Hep lipid drop	MEKK3 PB1 HTS	MEKK2 WT-MEK5	MEKK2 mut-MEK5	MEKK2wt confirm	MEKK2mut confirm	MEKK3 confirm
CN1CCN(c2ccc(NC(=S)NC(=O)c3cccc4ccccc34)cc2)CC1	-7.3	98.0	128.0	10.0	nt	nt	nt
CCn1c(Cc2ccccc2)nnc1SCC(=O)Nc1ccc(OC)cc1	20.2	44.0*[inhibitor]	56.0	3.0	106.0	5.0	103.0
CCOC(=O)CN1C(=O)/C(=C/c2c(F)cccc2Cl)Oc2ccccc21	nt	99.0	102.0	2.0	nt	nt	nt
CCOC(=O)c1nnn2c1nc(SCC(C)=O)c1ccccc12	0.7	132.0*	138.0*	32.0	99.0	-4.0	100.0
O=C1C(Nc2ccccc2)=C(NS(=O)(=O)c2ccccc2)C(=O)c2ccccc21	2.0	139.0*	106.0	0.0	96.0	-7.0	92.0
N=C1CCCN1CC(=O)c1ccc(Cl)cc1	6.7	131.0*	106.0	0.0	95.0	-6.0	96.0
CC1CCCN(CCOc2ccc3ccccc3c2Br)C1 (stereo not drawn)	14.0	102.0	157.0*	37.0	131.0	17.0	102.0
O=C(N/N=C/c1cccs1)c1cccc(S(=O)(=O)Nc2ccc(Cl)cc2)c1	nt	105.0	105.0	10.0	nt	nt	nt
O=C(NCCN1CCCCCC1)C1CCN(S(=O)(=O)N2CCOCC2)CC1	-17.4	107.0	131.0	39.0*	139.0	27.0	112.0
CCOc1cc(/C=N/NC(N)=O)cc(Br)c1OCC(=O)Nc1ccccc1C	-6.5	122.0*	114.0	12.0	106.0	7.0	105.0
OCCNCc1cc(Br)ccc1OCc1ccc(F)cc1	-14.8	103.0	106.0	1.0	nt	nt	nt
O=C(O)C1CCCN(S(=O)(=O)c2ccc(Br)cc2)C1 (stereo not drawn)	10.4	11.0*[inhibitor]	18.0*[inhibitor]	-55.0	101.0	2.0	101.0
COc1ccc(C)cc1Nc1n[n+](-c2ccccc2)c(-c2ccc(C(=O)O)cc2)s1	1.2	101.0	101.0	-6.0	nt	nt	nt
CCN(CC(=O)Nc1ccc(NC(C)=O)cc1)C(=O)C(c1ccccc1)c1ccccc1	14.2	131.0*	105.0	0.0	88.0	3.0	96.0
CS/C(N)=N/N=C/c1c(O)ccc2ccccc12	-15.1	133.0*	133.0	29.0	100.0	-4.0	99.0
Cc1cccc(-n2c(=O)c3c4c(sc3n3c(=S)[nH]nc23)CCC4)c1	-2.6	131.0*	111.0	0.0	121.0	13.0	107.0
CN1CCN(c2ccc(Cl)cc2NC(=O)/C=C/c2ccc(F)cc2)CC1	-0.3	108.0	195.0*	51.0*	185.0	60.0	109.0
COc1ccc2cc(/C=N/O)c(Cl)nc2c1	-4.1	67.0*[inhibitor]	77.0	-3.0	98.0	0.0	97.0
COC/C=C/C1=CC2=CC(=O)C(C)(OC(=O)c3ccco3)C(=O)C2=CO1 (stereo not drawn)	nt	83.0	72.0*[inhibitor]	-9.0	93.0	-4.0	99.0
O=C(NCC1CCCN(Cc2ccc3nonc3c2)C1)c1ccc(F)cc1 (stereo not drawn)	-12.2	104.0	103.0	1.0	nt	nt	nt
CCOC(=O)C1=C(CC)OC(N)=C(C#N)C1c1ccc(OC)c(C)c1OC (stereo not drawn)	-14.7	2.0*[inhibitor]	2.0*[inhibitor]	-13.0	95.0	-2.0	99.0
CC(C)NC(=O)CN(Cc1ccc(F)cc1)C(=O)CCC(=O)Nc1nccs1	9.1	103.0	106.0	2.0	nt	nt	nt
CC(C)(CNC(=O)c1cc(Cl)c(O)c(Cl)c1)N1CCCCC1	-20.4	100.0	93.0	-3.0	nt	nt	nt
Cc1cc(Cl)ccc1NC(=O)COC(=O)c1nc2nccc(C)n2n1	4.4	96.0	88.0	-10.0	nt	nt	nt
CN(C)CCCN(C(=O)CCc1ccccc1)c1nc2c(F)cccc2s1	-5.8	98.0	118.0	-1.0	nt	nt	nt
SMILES	Hep lipid drop	MEKK3 PB1 HTS	MEKK2 WT-MEK5	MEKK2 mut-MEK5	MEKK2wt confirm	MEKK2mut confirm	MEKK3 confirm
CC(=O)c1ccc(NC(=O)CN2CCC(C(=O)c3ccc(F)cc3)CC2)cc1	4.1	105.0	110.0	6.0	nt	nt	nt
O=C(NCCS(=O)(=O)c1ccc(Br)cc1)c1c(F)cccc1F	-1.0	106.0	111.0	5.0	nt	nt	nt
COP(=O)(c1ccc(N(C)C)cc1)C(O)c1ccccc1 (stereo not drawn)	-2.6	105.0	105.0	5.0	nt	nt	nt
CCOC(=O)c1c(C)n(C)c2ccc(OCC(O)CN3CCN(C)CC3)cc12 (stereo not drawn)	nt	109.0	125.0	8.0	nt	nt	nt
Cc1ccc(N/C(CSC(N)=O)=N\S(=O)(=O)c2ccc(C)cc2)cc1	8.7	128.0*	121.0	6.0	98.0	-5.0	100.0
COc1ccc2ccc(O)c(CN(C)CC(=O)Nc3ccccc3C(F)(F)F)c2c1	nt	102.0	99.0	-3.0	nt	nt	nt
CC1CCN(Cc2c(O)ccc3c(=O)c(-c4nc5ccccc5s4)c(N)oc23)CC1	-29.5	109.0	120.0	7.0	nt	nt	nt
COc1ccc(S(=O)(=O)N2CCN(CCc3ccccc3)CC2)cc1	23.5	99.0	102.0	-3.0	nt	nt	nt
COC(=O)c1cn(C(=O)c2ccc(OC)cc2)c2ccccc12	3.0	108.0	103.0	3.0	nt	nt	nt
Nc1ccc(S(=O)(=O)Nc2nccc(/C=C/c3ccccc3F)n2)cc1	-3.4	134.0*	116.0	0.0	95.0	-3.0	97.0
COc1ccccc1NC(=O)c1ccc(NS(=O)(=O)c2cccc3cccnc23)cc1	6.7	96.0	102.0	2.0	nt	nt	nt
Fc1ccccc1NC(=S)N1CCN(Cc2ccccc2)CC1	-4.9	139.0*	106.0	2.0	99.0	-2.0	98.0
CCCCOC(=O)Cn1c(=O)n(CC(=O)OCCCC)c2ccccc21	-3.2	101.0	98.0	2.0	nt	nt	nt
CCOc1ccc(Cc2c(C)[nH]c3ccc(C(=O)O)cc3c2=S)cc1	14.7	102.0	101.0	5.0	nt	nt	nt
COc1ccc(C)cc1NC(=O)c1ccc(NS(=O)(=O)c2cccc3cccnc23)cc1	-7.8	131.0*	111.0	26.0	97.0	-1.0	102.0
O=S(=O)(c1cccc2nsnc12)N1CCN(c2ccc(F)cc2)CC1	-2.1	72.0*[inhibitor]	74.0	-10.0	97.0	1.0	100.0
Oc1ccc2ccccc2c1-c1sc(Nc2ccccc2)n[n+]1-c1ccc(F)cc1	4.4	95.0	70.0	-10.0	nt	nt	nt
CC1CC(C)CN(CCCNC(=O)C2CCN(S(=O)(=O)N3CCCCC3)CC2)C1 (stereo not drawn)	nt	123.0*	118.0	10.0	109.0	15.0	108.0
Cc1ccc2c(C(=O)CN3CCCCC3CCO)c(C)[nH]c2c1 (stereo not drawn)	nt	101.0	101.0	0.0	nt	nt	nt
O=C(c1ccc2ccccc2c1)c1c[nH]cc1-c1ccccc1	-12.6	129.0*	105.0	5.0	104.0	-6.0	103.0
OCCCCNCc1cc(Br)ccc1OCc1ccccc1F	-11.4	103.0	148.0*	24.0	157.0	32.0	109.0
COc1ccccc1C(=O)C1CCCN(C(=O)c2cccnc2SC)C1 (stereo not drawn)	-31.4	128.0*	632.0*	541.0*	100.0	-1.0	99.0
